High-throughput results as filed in PubChem.
Rev-erbA mod: modulators of human Rev-erb alpha DNA binding | P20393 | Rev-erbα–FITC-DNA binding, fluorescence polarization, 90 min | activity, % at 10 µM | 370,000 compounds, 0.79% hits;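 active means activity above about 14%, limit read from the data; passing the limit was not always enough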;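 further: 0% = DMSO wells with 35 nM protein and 100% = DMSO wells with 750 nM protein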
NR2E3 ag-1: agonists of human nuclear receptor NR2E3. Q9Y5X4. GST-NR2E3/biotin-RetCOR TR-FRET, 1536-well. inhibition of corepressor binding, % at 4.78 µM. 320,000 compounds, 0.12% hits. AID 2300;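 active means percent inhibition above the cutoff of mean plus 3 SD of all tested compounds, set per screening campaign, cut at about 20% in these data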;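 further: 0% = DMSO wells and 100% = biotin wells as full block of FRET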
Target sequence (Q9Y5X4 whole entry, looked up): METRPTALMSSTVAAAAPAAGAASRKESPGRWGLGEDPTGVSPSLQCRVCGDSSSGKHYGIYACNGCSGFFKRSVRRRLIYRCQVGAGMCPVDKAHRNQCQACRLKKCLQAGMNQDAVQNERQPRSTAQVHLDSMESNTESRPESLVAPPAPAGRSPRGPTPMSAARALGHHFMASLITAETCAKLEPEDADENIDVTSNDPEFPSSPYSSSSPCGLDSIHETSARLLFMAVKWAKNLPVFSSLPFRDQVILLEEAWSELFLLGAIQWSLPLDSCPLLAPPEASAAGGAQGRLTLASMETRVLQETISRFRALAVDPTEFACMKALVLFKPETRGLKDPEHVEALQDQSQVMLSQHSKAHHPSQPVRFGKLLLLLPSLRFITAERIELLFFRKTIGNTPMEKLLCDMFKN
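System: GST-NR2E3 and biotin-RetCOR proteins; probe or stimulus: 7 nM biotin-RetCOR; doses: compound at 4.8 µM, single dose; schedule: Compound–protein incubation for 5 h at 4 °C; detection: time-resolved FRET; read-out: percent inhibition; controls: biotin wells as high control, 0.6% DMSO wells as low control; format: 1536-well plates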
PG9 Ab binder: binds the HIV-1 gp120 antibody PG9; 360,000 compounds, 0.43% hits; AID 624416; TR-FRET gp120-PG9 antibody binding; inhibition, % at 6.7 µM; in the data active means inhibition above about 8.5%
NR2E3 ag-2: human photoreceptor-specific nuclear receptor agonism; Q9Y5X4; CHO-S Gal4-NCOR/VP16-NR2E3 two-hybrid, luciferase; 360,000 compounds, 0.35% hits; AID 602229; inhibition of corepressor binding, % at 3.98 µM;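 active means inhibition above the mean of all tested compounds plus 3 SD, cut at about 70% in these data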;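 further: 0% = DMSO with NR2E3 transfected cells and 100% = cells lacking NR2E3 construct; higher means lower luciferase signal from less NR2E3 corepressor binding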
Rev-erbA confirm: Rev-erb alpha (human) modulation, hit confirmation; shares compounds with Rev-erbA mod; Rev-erb alpha FITC-DNA binding, fluorescence polarization, 90 min; activation, % at 25 µM; 3,000 compounds, 61% hits; AID 1259319;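 active means activation at or above a set limit, or at least 3 SD above the negative control mean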;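 further: 0% = 35 nM protein with DMSO and 100% = 750 nM protein high control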
RORg counter: counter-screen for Rev-erb alpha modulators: RORgamma DNA binding; 910 compounds, 8% hits; IC50, µM; purified RORgamma protein-FITC-DNA binding, fluorescence polarization; shares compounds with Rev-erbA mod;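 active means Compounds whose fitted half-maximal concentration for disrupting protein-DNA binding is below 10 micromolar; the record names Rev-erb in its text, so the target is in doubt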
An asterisk follows results filed as active; i = inactive; . = not tested or not shown. Rows were chosen to be rich in hits. Some 1.4% of all compounds tested hit in one or more screens of this group.

SMILES	Rev-erbA mod	NR2E3 ag-1	PG9 Ab binder	NR2E3 ag-2	Rev-erbA confirm	RORg counter
COc1ccc(CCn2c(-c3ccccc3)nc3c(c(=O)c4ccccc4n3C)c2=O)cc1	8	-1	1	.	.	.
O=S(=O)(c1ccc2nc(N3CCN(c4ccc(F)cc4)CC3)ccc2c1)N1CCCCC1	37*	-1	-1	-2	27*	.
COc1ccc(C(=O)CSc2cc(C)nc(SCC(=O)c3ccc(C)cc3)n2)cc1	27*	2	-1	10	10	.
O=C(CCS(=O)(=O)c1ccccc1)Nc1ccccc1-c1nc2ccccc2s1	44*	3	-1	-24	40*	2.1*
CSc1nc2cc(C)nn2c(-c2ccccc2Cl)c1C#N	42*	-5	-1	1	15	.
Cc1cccc(C)c1NC(=O)CN(C)C(=O)CCc1nc2sc3c(c2c(=O)[nH]1)CCCC3	3	2	2	-4	.	.
CCOc1ccc2nc(SCC(=O)N3c4ccccc4Sc4ccccc43)c(C#N)cc2c1	142*	-1	-3	11	61*	>40
COc1cccc(C(C)(O)c2nc(-c3ccccc3)cs2)c1 (stereo unspecified)	-4	.	-1	3	.	.
C=CC[C@@H]1/C=C(\C)C[C@H](C)C[C@H](OC)[C@H]2O[C@@](O)(C(=O)C(=O)N3CCCC[C@H]3C(=O)O[C@H](/C(C)=C/[C@@H]3CC[C@@H](O)[C@H](OC)C3)[C@H](C)[C@@H](O)CC1=O)[C@H](C)C[C@@H]2OC	2	.	.	.	.	.
CCOC(=O)c1cc(-c2cc(OC)c(OC)c(OC)c2)nc2c1c(=O)[nH]c(=O)n2Cc1ccccc1	23*	1	0	-8	9	.
CCCC1CCC2(CC1)CCC2OC(=S)Nc1cccc(C(F)(F)F)c1 (stereo unspecified)	1	.	.	.	.	.
CCOc1ccc(NC(=O)c2sc(NC(C)=O)c(C(=O)OC)c2C)cc1	31*	0	3	-29	6	.
COCCN(C[C@@H]1[C@H](c2ccccc2)[C@H](CO)N1c1nc(C)c(C)s1)S(=O)(=O)c1ccccc1[N+](=O)[O-]	7	.	.	.	.	.
COc1cc(CCC(=O)OCC(=O)NCC2CCCCC2)cc(OC)c1OC	16*	3	-1	2	3	.
CCN(CC)C(=O)CC[C@@H]1CC[C@]2(CCCN(S(C)(=O)=O)C2)O1	3	.	.	.	.	.
O=c1c2ccccc2ncn1-c1ccc(Cl)c(Cl)c1	30*	3	-1	-74	37*	>40
COc1ccc(-c2cc(=O)oc3c(C)c(OCC(=O)Nc4cccnc4)ccc23)cc1	28*	2	-1	-15	2	.
Cc1cc(Br)cn2c(Cc3ccccc3)c(-c3cccc(Cl)c3)nc12	19*	.	5	-29	16*	.
COC(=O)[C@]12C[C@H](CC(=O)NCCCCc3ccccc3)C(=O)N(Cc3cccc4ccccc34)C1=C[C@H](C(C)C)O[C@@H]2C1CC1	5	.	.	.	.	.
O=C1CC(c2ccccc2)Cc2nc(N3CCc4ccccc43)ncc21 (stereo unspecified)	30*	6	-2	-14	23*	.
CCOC(=O)CNC(=O)c1cc(-c2ccccn2)nc2c(C)c(Cl)ccc12	19*	1	3	-20	22*	.
Cn1c(SCC(=O)NC2CCCCC2)nnc1-c1cc2cc(Cl)ccc2o1	101*	0	-1	-2	27*	.
O=C(OCc1cc2ccccc2[nH]c1=O)c1ccc([N+](=O)[O-])cc1	-12	-1	-3	12	.	.
COc1ccccc1NC(=O)Cn1c(=O)n(-c2ccccc2)c(=O)c2oc3ccccc3c21	20*	-1	-1	-1	23*	.
COc1cc(C(=O)NC2CCCCN(Cc3cccc(C(F)(F)F)c3)C2=O)cc(OC)c1OC (stereo unspecified)	2	.	.	.	.	.
SMILES	Rev-erbA mod	NR2E3 ag-1	PG9 Ab binder	NR2E3 ag-2	Rev-erbA confirm	RORg counter
COc1ccc(S[C@]2(C(=O)N3CCOCC3)CC(=O)N(P(=O)(OC)OC)[C@@H]2c2ccc(OC)cc2)cc1	-4	.	.	.	.	.
COc1ccc(N/N=C(\C#N)C(N)=O)cc1	0	1	-4	12	.	.
Cc1nc(NC(=O)c2ccc(Cl)cc2)sc1Cc1ccc2c(c1)OCO2	30*	-1	1	-47	6	.
CCN1CCN(Cc2ccc(NC(=O)c3ccc(C)c(NC(=O)c4nccn4C)c3)cc2C(F)(F)F)CC1	-3	1	0	-11	.	.
CC(=O)Nc1ccc2c(COC(=O)CC3Sc4ccccc4NC3=O)cc(=O)oc2c1 (stereo unspecified)	53*	2	-3	-8	26*	.
Cc1cc(N2CCN(C(=O)OC(C)(C)C)C[C@H]2C)ccc1N1CCN(Cc2ccccc2)[C@@H](C)C1	1	.	0	.	.	.
COC(=O)c1sc(NC(=S)NC(=O)c2cc(OC)c(OC)c(OC)c2)nc1C	57*	2	-2	-7	1	.
COc1nc(-c2ccccc2)ccc1-c1noc(-c2cccs2)n1	59*	1	2	-89	40*	>40
CN1C(=O)C(=O)N2C(=C[C@]3(c4c[nH]c5ccccc45)c4ccccc4N[C@H]23)C1=O	-4	.	.	.	.	.
CCOC(=O)Cn1c(=NC(=O)C2CC2)sc2c(C)cc(C)cc21	18*	1	21*	-21	-8	.
COC(=O)c1c(-c2cccc(C)c2)csc1NC(=O)C1CCCO1 (stereo unspecified)	24*	-3	1	-9	27*	.
COc1ccc(N2CCN(c3ccc(NC(=O)C4CCCCC4)cc3C#N)CC2)cc1	30*	0	5	-1	11	.
O=C1CCC[C@H]2C[C@H](NCc3ccco3)CC[C@]23CCCN13	1	.	.	.	.	.
CCOC(=O)C1CCN(C(c2cc3ccc(C)c(C)c3[nH]c2=O)c2nnnn2C2CCCCC2)CC1 (stereo unspecified)	69*	-2	-2	2	97*	.
O=C(Nc1ccc(Cl)cc1)Nc1nnc(-c2ccncc2)s1	-21	2	0	-8	.	.
COc1cc(C=O)c(Br)cc1OCc1ccc(C)cc1	18*	13	1	-106	7	.
COc1ccc(-n2c(SCC(=O)C(C)(C)C)nc3ccsc3c2=O)cc1	21*	-1	3	0	20*	.
COc1ccc(S[C@]2(C(=O)N3CCCC3)CC(=O)N(C(=O)C3CC3)[C@@H]2c2ccc(OC)cc2)cc1	10	.	.	.	.	.
Cc1ccc[n+](C2C(c3ccc([N+](=O)[O-])cc3)C(C#N)=C([S-])NC2(O)C2CC2)c1 (stereo unspecified)	6	3	1	15	.	.
O=C(c1cc2cc(Cl)ccc2[nH]1)N1CCc2ccccc2C1	60*	-5	1	-1	6	.
COc1cccc(OCc2cc(C(=O)NC3CCOCC3)no2)c1	0	1	-2	-89	.	.
Cc1cccc(C)c1NC(=O)C1C(c2ccc3c(c2)OCO3)=Nc2ccccc2N1C(=O)c1cccc2ccccc12 (stereo unspecified)	29*	.	-2	.	17*	.
COC(=O)COc1ccc2cc(-c3ccc(OC)cc3)c(=O)oc2c1	25*	-2	-1	-8	-4	.
Nc1ccc(-c2c3ccc(=O)cc-3oc3cc(O)ccc23)cc1C(=O)O	187*	-2	-6	-44	240*	>40
CC(Oc1ccc(Cl)cc1Cl)c1nc(-c2ccc(NC(=O)c3cccnc3)cc2)no1 (stereo unspecified)	-1	0	-3	15	.	.
